Data published in PubChem BioAssay AID463202 (Sanford-Burnham Center for Chemical Genomics, 2010).
The source made the active and inactive calls.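 How the source made its calls: active means inhibition above 50% relative to controls in each of two repeat datasets, tested at 10 µM; inactive means the rest.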

What follows are compounds tested against Vasopressin V2 receptor (Homo sapiens) (UniProt P30518) (assay: vasopressin V2 receptor antagonists, SAR follow-up, selectivity assay for GPR35 antagonist project, imaging, beta-arrestin-GFP, U2OS, antagonist mode (AID 463202)). Conditions: U2OS AVPR2 beta-arrestin-GFP translocation imaging; at 10 µM; active compounds read high.
Sequence of Vasopressin V2 receptor (Homo sapiens) (P30518 whole entry, looked up): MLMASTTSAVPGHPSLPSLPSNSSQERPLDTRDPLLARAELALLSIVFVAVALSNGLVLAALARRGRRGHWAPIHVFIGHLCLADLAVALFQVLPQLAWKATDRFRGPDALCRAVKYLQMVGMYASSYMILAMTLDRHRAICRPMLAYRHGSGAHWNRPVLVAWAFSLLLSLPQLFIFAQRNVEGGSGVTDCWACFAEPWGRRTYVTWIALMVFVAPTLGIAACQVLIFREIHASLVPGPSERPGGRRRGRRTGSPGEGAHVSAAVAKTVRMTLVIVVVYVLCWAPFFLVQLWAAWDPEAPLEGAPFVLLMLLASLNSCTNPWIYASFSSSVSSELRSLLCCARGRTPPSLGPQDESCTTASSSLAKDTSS
How it was run: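 Assay system: U2OS cells expressing human vasopressin V2 receptor and GFP-β-arrestin | Reagent: Vasopressin agonist at 16 nM for 40 min | Timing: Compound 15 min, then agonist 40 min | Detection: 40x fluorescence imaging, wavelet analysis of GFP-β-arrestin spots | Benchmarks: Vasopressin 0.01 µIU/mL as low, 10 mIU/mL as high control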

inhibition, inactive:
COc1ccc(/C=C2/SC(=S)N(CCCC(=O)Nc3ccc(O)cc3)C2=O)cc1 1.8%
COc1ccc(/C=C2\SC(=S)N(CCCC(=O)Nc3cccc(C(=O)O)c3)C2=O)cc1OC 27.3%
Cc1ccc(/C=C2\SC(=S)N(CCCC(=O)Nc3cccc(C(=O)O)c3)C2=O)cc1 8.2%
Cc1ccccc1N1CCN(c2ncnc3c2cnn3Cc2ccc(Cl)cc2)CC1 7.6%
O=C(CCCN1C(=O)/C(=C/c2ccc3c(c2)OCO3)SC1=S)Nc1cccc(C(=O)O)c1 13.2%
O=C(CCCN1C(=O)/C(=C/c2ccc3c(c2)OCO3)SC1=S)Nc1ccc(C(=O)O)c(O)c1 28.4%
O=C(CCCN1C(=O)S/C(=C/C=C/c2ccccc2)C1=O)Nc1ccc(C(=O)O)cc1 8.9%
Cc1c(C(=O)Nc2ccc3c(c2)OCCO3)sc2ncnc(N3CCC(C)CC3)c12 -3.7%
O=C(CCCN1C(=O)/C(=C\c2ccccc2)SC1=S)Nc1cccc(C(=O)O)c1 15.9%
O=C(CCCN1C(=O)S/C(=C/c2ccccc2)C1=S)Nc1ccc(C(=O)O)cc1 0.7%
CC(/C=C1\SC(=S)N(CCCC(=O)Nc2ccc(C(=O)O)cc2)C1=O)=C\c1ccccc1 18.5%
COc1ccc(/C=C2\SC(=S)N(CCCC(=O)Nc3ccc(O)cc3)C2=O)cc1 25.3%
Cc1ccc(/C=C2\SC(=S)N(CCCC(=O)Nc3ccc(O)cc3)C2=O)cc1 9.2%
COc1cccc(/C=C2\SC(=S)N(CCCC(=O)Nc3ccc(C(=O)O)cc3)C2=O)c1 -2.9%
O=C(Nc1ccc2nc(SCc3ccccc3)sc2c1)c1ccccc1C(=O)N1CCOCC1 3.3%
Cc1nc(N2CCC(C)CC2)c2c(C)c(C(=O)Nc3ccc4c(c3)OCCO4)sc2n1 -5.7%
O=C(Nc1ccc2nc(SCc3ccc(Cl)cc3)sc2c1)c1ccccc1C(=O)N1CCOCC1 -0.8%
Cc1ccc(Cn2ncc3c(N4CCN(c5ccccc5C)CC4)ncnc32)cc1 36.9%
CCOc1ccc(NC(=O)CSc2nc3ccsc3c(=O)n2Cc2ccc(C(=O)O)cc2)cc1 15.5%
O=C(CCCN1C(=O)/C(=C\c2ccccc2)SC1=S)Nc1ccc(C(=O)O)cc1 4.8%
O=C(CCCN1C(=O)/C(=C/c2ccc3c(c2)OCO3)SC1=S)Nc1ccc(C(=O)O)cc1 -6.5%
COc1ccc(/C=C2\SC(=S)N(CCCC(=O)Nc3ccc(C(=O)O)c(O)c3)C2=O)cc1OC 22.9%
O=C(CCCN1C(=O)S/C(=C\C=C\c2ccccc2)C1=O)Nc1ccc(C(=O)O)cc1 18.2%
CC(C)c1ccc(NC(=O)CSc2nc3ccsc3c(=O)n2Cc2ccc(C(=O)O)cc2)cc1 22.9%
CC(C)(C)c1ccc(OCCC(=O)NCCc2ccc(S(N)(=O)=O)cc2)cc1 12.5%
O=C(CCCN1C(=O)/C(=C/c2ccccc2)SC1=S)Nc1ccc(C(=O)O)c(O)c1 51.3%
CCOC(=O)c1ccc(NC(=O)CCCN2C(=O)/C(=C/c3ccc(C)cc3)SC2=S)cc1 28.8%
CC(/C=C1\SC(=S)N(CCCC(=O)Nc2ccc(C(=O)O)c(O)c2)C1=O)=C\c1ccccc1 30%
Clc1ccc(Cn2ncc3c(N4CCN(c5ccccc5)CC4)ncnc32)cc1 3.4%
CCc1ccc(/C=C2\SC(=S)N(CCCC(=O)Nc3ccc(C(=O)O)cc3)C2=O)cc1 -6.8%
